Screening results from PubChem.
An excerpt weighted towards active compounds, which were near 4.1% of everything screened.
SMARCA2 activ: increases SMARCA2 function in MMTV reporter cells; AID 652017; MG213 cells, MMTV-luciferase reporter, dexamethasone, overnight; actives 1% (n = 370,000); activation, % at 9.1 µM; in the data active means activation above about 7.8%;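 further: 0% = vehicle wells and 100% = reference activator wells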
ATG4B inh: ATG4B (human) cysteine protease inhibition | ATG4B cleavage of LC3-PLA2, NBD-HPC fluorescence, 1 h | actives 0.51% (n = 340,000) | AID 504462 | Q9Y4P1 | inhibition, % at 8.33 µM; in the data active means inhibition above about 40%
MC4R ag barr: agonists of human melanocortin 4 receptor (MC4R) beta-arrestin | U2OS MC4R beta-arrestin complementation, luminescence; percent of melanotan II response, DMSO zero | P32245 | AID 540308 | activation, % at 8.9 µM | actives 0.98% (n = 360,000);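 active means activation above a per-plate cutoff, the mean activation of sample wells on that plate plus 3 SD, cut at about 8% in these data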
Target sequence (P32245 whole entry, looked up): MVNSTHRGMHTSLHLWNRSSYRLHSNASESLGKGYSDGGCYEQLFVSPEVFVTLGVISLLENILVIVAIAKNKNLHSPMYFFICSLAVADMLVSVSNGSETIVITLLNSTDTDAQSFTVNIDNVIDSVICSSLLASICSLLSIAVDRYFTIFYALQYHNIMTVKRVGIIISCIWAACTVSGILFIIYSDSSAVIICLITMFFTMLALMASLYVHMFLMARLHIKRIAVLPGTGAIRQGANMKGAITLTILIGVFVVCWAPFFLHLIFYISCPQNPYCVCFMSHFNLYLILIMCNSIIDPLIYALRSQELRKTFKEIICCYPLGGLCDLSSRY
MPTP inh: inhibitors of mitochondrial permeability transition pore; actives 1.4% (n = 360,000); inhibition, % at 10 µM; isolated mouse mitochondria, Ca2+ swelling absorbance, 30 min;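 active means inhibition of 50% or more, scaled per plate between neutral and stimulator controls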;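 further: 0% = DMSO wells given calcium and 100% = 1 mM EGTA wells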
MC4R antagonist: human MC4R antagonism in cAMP assay; P32245; MC4R-expressing cells, MTII-stimulated cAMP, LANCE TR-FRET; inhibition, % at 6.5 µM; actives 0.48% (n = 360,000); AID 540295;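 active means inhibition above its plate's cutoff, the mean of tested wells on that plate plus 3 SD, cut at about 29% in these data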;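 further: 0% = Melanotan II alone and 100% = Melanotan II plus saturating MCL0020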
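System: U2OS-MC4R stable cell line; Technique: Eu-cAMP/anti-cAMP TR-FRET, emission 671 nm; Repeats: single well per compound; Also added: Melanotan II; Dosing: one concentration, 6.5 µM nominal; Schedule: 30-min compound, 1-h challenge, 1-h detection, room temperature.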
cAMP nonselect: U2OS forskolin cAMP inhibition counter-screen | parental U2OS, LANCE TR-FRET | AID 602193 | actives 26% (n = 1,600) | inhibition, % at 6.5 µM | shares compounds with MC4R antagonist;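 active means mean inhibition over triplicates above the low-control well mean plus 3 SD, set per campaign, cut at about 13% in these data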;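 further: signal is single emission at 671 nm which falls as cellular cAMP rises; 0% = forskolin-stimulated wells and 100% = buffer without forskolin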
MC4R antag conf: human MC4R cAMP antagonism confirmation; shares compounds with MC4R antagonist; MC4R-expressing cells, MTII-stimulated cAMP, TR-FRET; inhibition, % at 6.5 µM; actives 27% (n = 1,600); in the data active means inhibition above about 29%;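 further: 0% = agonist stimulated wells alone and 100% = agonist stimulated wells plus saturating reference antagonist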
* hit, by the source's call; x = no result given.

SMILES | SMARCA2 activ | ATG4B inh | MC4R ag barr | MPTP inh | MC4R antagonist | cAMP nonselect | MC4R antag conf
C[C@@H]1CN([C@H](C)CO)C(=O)CCCn2nncc2CO[C@H]1CN(C)Cc1ccc(C(F)(F)F)cc1 | -2.9 | x | 1.0 | -0.3 | 31.3* | -1.5 | -9.7
CCN(CC)c1ccc2cc(-c3nc4ccccc4[nH]3)c(=O)oc2c1 | x | -14.1 | 4.9 | -0.2 | 2.2 | x | x
N#C/C(=C\c1cn(CC(=O)O)c2ccccc12)C(=O)NCc1ccccc1 | -1.9 | 5.3 | -1.6 | 0.9 | 1.4 | x | x
O=C(OC12CCCN(C1)/C(=C/c1cccc(Cl)c1)C2)c1cccc(F)c1 (stereo not given) | 1.8 | x | x | x | x | x | x
NNC(=O)CNC(=O)CNS(=O)(=O)c1ccccc1 | 3.3 | 5.4 | -3.8 | 0.2 | 29.1* | -2.0 | -7.3
COc1ccc(OC)c2c1C(=O)C(Cl)=C(Cl)C2=O | -9.1 | 3.1 | -2.3 | 4.7 | 32.0* | 72.7* | 48.7*
COc1ccccc1-c1c(C)oc2cc(OCC(=O)OCc3ccccc3)ccc2c1=O | -2.0 | -7.6 | 0.2 | 3.2 | 36.6* | 14.4* | 37.8*
CCOC(=O)c1c(NC(=O)C[n+]2ccc(N(C)C)cc2)sc(C)c1C | -3.9 | -0.2 | -1.4 | -0.8 | 29.6* | 0.9 | -2.1
Cc1ccc(-c2cn3cccnc3n2)cc1NC(=O)c1cccs1 | 0.0 | 4.5 | 1.7 | -0.8 | 30.0* | -4.9 | -15.3
CC(COc1cccc(C#N)c1)CN1CCC(C(O)(c2ccccc2)c2ccccc2)CC1 (stereo not given) | 4.1 | x | x | x | x | x | x
CCCc1nnc(NC(=O)c2nc(S(=O)(=O)Cc3cccc(C)c3)ncc2Cl)s1 | -13.6 | -4.5 | -4.9 | -1.0 | 37.7* | 24.9* | 47.4*
O=C(NC1CCCCN(Cc2ccc(Cl)cc2)C1=O)C1C2CC3CC(C2)CC1C3 (stereo not given) | -2.3 | x | x | x | x | x | x
Cn1c(C2CCCCC2)nc2c1c(=O)[nH]c(=O)n2Cc1ccccc1 | -1.8 | -12.5 | -3.1 | 0.2 | 33.8* | 3.5 | 8.4
Cc1cc(C)nc(SCc2nnc(SCC(=O)O)n2-c2ccccc2)n1 | -5.5 | -1.3 | 0.5 | -1.2 | 31.0* | -2.2 | 0.9
O=C(CN(Cc1ccc(Cl)cc1)C(=O)CNS(=O)(=O)c1ccccc1)NCC1CCCO1 (stereo not given) | -0.7 | 6.1 | 2.1 | -0.7 | 31.0* | 0.4 | 6.3
COC(=O)c1ccccc1NC(=O)N1CCN(S(C)(=O)=O)CC1 | -0.1 | 5.7 | 0.4 | -1.4 | 30.9* | -0.1 | 4.8
Cc1cc2oc3ccc(NCCCN4CCOCC4)cc3c(=O)c2cc1C | 2.7 | -4.5 | 1.9 | 0.8 | -1.3 | x | x
O=C(OCc1c(F)cccc1Cl)c1cnc(Cl)c(Cl)c1 | -1.4 | -6.4 | -1.0 | -2.2 | 34.5* | 16.8* | 43.3*
CC(C)(C)c1nc(SCC(=O)NC2CCCC2)c2ccccc2n1 | -2.6 | 6.3 | 1.4 | 1.1 | 29.3* | 5.8 | -0.5
COc1cccc(/C=C2\CC3(OC(=O)c4ccccc4)CCCN2C3)c1 (stereo not given) | -0.5 | x | x | x | x | x | x
O=C(NCCN1CCC(Cc2ccccc2)CC1)C1CCCN(S(=O)(=O)c2ccc([N+](=O)[O-])cc2)C1 (stereo not given) | -6.0 | x | x | x | x | x | x
O=C(CSc1nccc(=O)[nH]1)Nc1ccccc1Sc1ccccc1 | -4.4 | 9.6 | 0.8 | 2.0 | 31.2* | -0.2 | -11.8
COc1ccc(/C=C2\CC3(OC(=O)c4ccccc4)CCCN2C3)cc1 (stereo not given) | 1.4 | x | x | x | x | x | x
Cc1ccccc1OCC(=O)Nc1cccc(N(C)S(C)(=O)=O)c1 | 0.8 | -6.1 | 0.6 | -1.4 | 10.3 | x | x
CC1C/C(=C/c2cccn2C)C(=O)/C(=C/c2cccn2C)C1 (stereo not given) | 4.6 | 31.7 | 0.7 | 2.7 | 3.3 | x | x
CCC[C@H](/C=C/C(=O)OC(C)(C)C)Sc1ccc(N)cc1 | -1.7 | x | x | x | x | x | x
COc1ccc(CNC(=O)c2oc3ccc(S(=O)(=O)N4CCOCC4)cc3c2C)cc1 | -2.6 | -10.8 | 0.7 | 0.0 | 31.8* | -0.8 | 4.2
C/C=C/c1ccc([C@H]2[C@@H](CN(CC(C)C)S(=O)(=O)c3ccccc3[N+](=O)[O-])N(C(=O)Nc3cccc(OC)c3)[C@H]2CO)cc1 | 0.1 | x | x | x | x | x | x
O=C(COC(=O)CNC(=O)c1cccc([N+](=O)[O-])c1)Nc1nc2ccccc2s1 | -1.2 | -12.4 | -1.5 | 2.3 | 31.1* | 7.2 | 12.7
Cc1cc2c(nc1C)CCCN2S(=O)(=O)c1ccc(C(F)(F)F)cc1 | -3.0 | x | x | x | x | x | x
